According to ChEMBL document CHEMBL1275352, “Selection of evodiamine as a novel topoisomerase I inhibitor by structure-based virtual screening and hit optimization of evodiamine derivatives as antitumor agents” (J Med Chem, 2010):
Calls of active or inactive are those of the source. The rule behind the calls is not given here.

Tests used:
[1] = target: T1, DNA topoisomerase 1 (Homo sapiens) (UniProt P11387); assay: Inhibition of DNA topoisomerase 1-mediated supercoiled Escherichia coli pBR322 DNA relaxation at 100 uM by UV transilluminator analysis; conditions: 500 uM; in the assay text read “500 uM” for “100 uM”
T1 sequence (whole entry): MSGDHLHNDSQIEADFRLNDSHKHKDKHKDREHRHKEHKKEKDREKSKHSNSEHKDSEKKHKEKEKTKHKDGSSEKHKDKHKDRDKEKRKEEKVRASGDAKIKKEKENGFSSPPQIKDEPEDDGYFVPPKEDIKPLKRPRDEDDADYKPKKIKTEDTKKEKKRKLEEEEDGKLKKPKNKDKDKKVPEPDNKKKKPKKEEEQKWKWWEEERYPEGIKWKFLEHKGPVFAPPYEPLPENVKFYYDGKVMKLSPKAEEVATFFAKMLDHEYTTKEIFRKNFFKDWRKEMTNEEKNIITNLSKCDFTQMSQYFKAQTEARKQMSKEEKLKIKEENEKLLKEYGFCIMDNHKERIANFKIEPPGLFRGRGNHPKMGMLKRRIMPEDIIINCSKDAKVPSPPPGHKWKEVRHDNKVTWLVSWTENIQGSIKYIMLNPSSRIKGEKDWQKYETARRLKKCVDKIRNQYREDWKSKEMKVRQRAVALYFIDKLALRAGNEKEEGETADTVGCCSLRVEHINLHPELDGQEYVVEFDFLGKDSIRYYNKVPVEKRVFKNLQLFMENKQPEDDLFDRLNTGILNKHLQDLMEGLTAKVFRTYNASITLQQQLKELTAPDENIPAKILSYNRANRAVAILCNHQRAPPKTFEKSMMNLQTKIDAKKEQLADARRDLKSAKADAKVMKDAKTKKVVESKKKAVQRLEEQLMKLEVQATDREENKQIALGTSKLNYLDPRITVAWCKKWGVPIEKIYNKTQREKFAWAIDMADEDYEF
In short: (§1)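 Purified topoisomerase I was incubated with supercoiled DNA, and inhibition of relaxation by the enzyme was scored. Compounds were tested at concentrations ranging from 1 to 500 μM; an initial screen was run at 500 μM and active compounds were retested at lower concentrations.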

[2] = target: T1, DNA topoisomerase 1 (Homo sapiens); assay: Inhibition of DNA topoisomerase 1-mediated supercoiled Escherichia coli pBR322 DNA relaxation at 10 uM by UV transilluminator analysis; in short: as §1
MDA-MB-435 = assay: Cytotoxicity against human MDA-MB-435 cells after 3 days by MTT assay; format: functional, cell-based; conditions: mda-mb-435
[3] = target: T1, DNA topoisomerase 1 (Homo sapiens); assay: Inhibition of DNA topoisomerase 1-mediated supercoiled Escherichia coli pBR322 DNA relaxation by UV transilluminator analysis; in short: as §1
A549 = assay: Cytotoxicity against human A549 cells after 3 days by MTT assay; format: functional, cell-based; conditions: a549
LoVo = assay: Cytotoxicity against human LoVo cells after 3 days by MTT assay; format: functional, cell-based; conditions: lovo

inhibition [1]: Active | inhibition [2]: Active | inhibition [3]: Dose-dependent effect
SMILES: CCCOc1ccc(-c2nc3s/c(=C4\C(=O)N(CC(=O)O)c5ccccc54)c(=O)n3n2)cc1
IC50 (MDA-MB-435): Not Active | IC50 (A549): Not Active | IC50 (LoVo): Not Active
